Only some compounds are listed: those with a hit (about 3% of all), similar ones and a draw of the others.
S1P1 ag-PAM – S1P1 (human) agonism or agonism potentiation; AID 449; S1P1 CRE-bla cells, forskolin, beta-lactamase FRET, potentiator mode; S1P1 agonist co-added at EC20, 2 nM; 100% = saturating reference agonist, 0% = basal; actives 0.57% (n = 56,000); P21453; activation, % at 9.5 µM;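 active = activation above a cutoff set at the mean activation of all tested compounds plus 3 SD, cut at about 54% in these data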;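 note: forskolin at 4 µM as EC80 and the EC20 agonist is SEW2871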
5HT1a ag – 5-HT1a (human) receptor agonism; P08908; CHO 5-HT1a Ga15 NFAT-bla reporter, FRET ratio; 0% basal, 100% maximal reference agonist; activation, % at 10 µM; AID 567; actives 0.56% (n = 65,000);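 active = activation above the screen-wide mean activation plus 3 SD, cut at about 19% in these data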
HTR1E agonist – 5-HT1E (human) receptor agonism. P28566. CHO 5-HT1E Ga15 NFAT-bla reporter, FRET; 0% DMSO wells, 100% control agonist wells. activation, % at 6 µM. actives 0.69% (n = 65,000). AID 574;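 active = activation above a set limit, the screen-wide mean activation plus 3 SD, cut at about 8.5% in these data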
S1P3 agonist – activates the human S1P3 receptor. Q99500. S1P3 NFAT-BLA reporter cells, agonism, FRET ratio; relative to 1 µM S1P, basal subtracted. activation, % at 4.5 µM. actives 0.1% (n = 60,000). AID 373;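 active = activation above the screen-wide mean plus 3 SD, cut at about 4.5% in these data, passing the limit was not always enough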
Target sequence (Q99500 whole entry, looked up): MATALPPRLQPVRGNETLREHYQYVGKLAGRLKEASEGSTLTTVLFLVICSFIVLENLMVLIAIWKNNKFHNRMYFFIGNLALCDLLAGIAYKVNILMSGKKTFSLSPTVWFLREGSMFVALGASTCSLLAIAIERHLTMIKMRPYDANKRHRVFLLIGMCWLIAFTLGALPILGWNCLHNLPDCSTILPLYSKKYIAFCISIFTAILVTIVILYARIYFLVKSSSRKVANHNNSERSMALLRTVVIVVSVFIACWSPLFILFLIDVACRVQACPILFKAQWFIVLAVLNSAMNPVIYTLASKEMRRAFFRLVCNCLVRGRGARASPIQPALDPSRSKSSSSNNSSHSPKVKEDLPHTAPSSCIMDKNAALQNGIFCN
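Benchmarks: high control 1 µM S1P / System: stable CHO line with human S1P3, Gα16, NFAT-BLA reporter / Dosing: single compound concentration, 4.5 µM final / Timing: 4 h compound at 37 °C, 2 h substrate at RT / Measured by: FRET β-lactamase substrate fluorescence, excitation 405 nm, 460/535 nm emission ratio, background-subtracted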
HTR1E antagonist – antagonists of human 5-HT1E serotonin receptor. CHO 5-HT1E Ga15 NFAT-bla reporter, FRET, antagonist. actives 0.99% (n = 65,000). inhibition, % at 6 µM. AID 571;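 active = inhibition above a set limit, the mean inhibition across every tested compound plus 3 SD, cut at about 29% in these data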;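 note: signal is the 460 over 535 nm emission ratio of beta-lactamase substrate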
5HT1a antag – antagonists of human 5-HT1a serotonin receptor. inhibition, % at 10 µM. actives 0.68% (n = 62,000). AID 612. CHO 5-HT1a Ga15 NFAT-bla reporter, antagonist mode;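 active = inhibition above the mean of all tested compounds plus 3 SD, cut at about 43% in these data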;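 note: receptor stimulated by 5-CT agonist at 100 nM near EC80; beta-lactamase reporter measured by ratiometric fluorescence of a cleavable substrate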
A number is an active result; . = inactive; / = no result shown.

SMILES	S1P1 ag-PAM	5HT1a ag	HTR1E agonist	S1P3 agonist	HTR1E antagonist	5HT1a antag
N#Cc1nc(-c2cccs2)oc1NCCc1ccccc1	.	.	.	.	35.5	/
CC(C)c1nc2sc3c(NCc4ccco4)ncnc3c2c2c1COC(C)(C)C2	/	.	.	/	56	.
CCCCNC(=O)c1ccccc1C(=O)NCCCC	/	.	.	.	.	.
CCCc1nnc2n1N=C(c1ccc(OC)c(OC)c1)CS2	.	.	.	.	63.2	.
O=c1cc(C(F)(F)F)nc(-c2ccccc2)[nH]1	.	.	.	.	.	.
COc1cc2c(cc1OC)C1=C(C#N)CC/C(=N\S(=O)(=O)c3ccccc3)N1CC2	.	.	.	.	66	.
CN(C)CCCN1c2ccccc2Sc2ccc(Cl)cc21	.	.	8.7	.	.	/
Cc1ccc(NC(=O)c2ccc3ccccc3n2)nc1	.	.	.	.	.	.
CC1(C)CC(=O)C2=C(C1)Nc1ccccc1NC2c1nc2ccccc2[nH]1 (configuration not stated)	.	.	.	.	34.0	.
c1ccc(C(Cc2nc(-c3ccccn3)no2)c2ccccc2)cc1	.	.	.	11	.	.
c1ccc(N2CCN(c3ncnc4c3oc3ccccc34)CC2)cc1	61	.	.	.	.	.
Cc1ccc(S(=O)(=O)Cn2nnnc2CN(Cc2ccco2)CC2CCCO2)cc1 (configuration not stated)	.	.	.	.	.	.
COc1ccccc1NC(=O)N1CCN(c2cccc(C(F)(F)F)c2)CC1	.	.	13.3	.	.	.
Cc1occc1C(=O)Nc1cc(C(F)(F)F)ccc1Cl	.	.	.	.	.	.
O=c1c2cc(N3CCOCC3)ccc2[nH]c(=S)n1CCCN1CCCCC1	/	.	.	/	.	.
COc1ccc(-c2nn(C)c(=O)c3ccccc23)cc1NC(=O)Cn1nc(C)c2ccccc2c1=O	.	.	.	.	37.6	.
CCC(c1nnnn1C(C)(C)C)N1CCN(c2cc(Cl)ccc2C)CC1 (configuration not stated)	.	.	.	.	.	44
CSC1=C(C#N)C(c2ccc(Cl)cc2)C2=C(CC(C)(C)CC2=O)N1 (configuration not stated)	.	.	.	.	.	.
CCc1nc(SCC(=O)Nc2nccs2)c2oc3ccccc3c2n1	.	.	.	.	38	.
CCn1ncc(C2=NOC(C(=O)NCc3ccc(Cl)cc3)C2)c1C (configuration not stated)	.	.	.	.	58	.
Cc1oc(C(=O)O)cc1COc1cccc2cccnc12	.	.	.	.	.	.
COc1cccc(Oc2cnc(N)nc2-c2ccc(OC)cc2O)c1	.	.	.	.	.	.
N#CC1(c2nc3ccccc3[nH]2)CC1c1ccc2c(c1)OCO2 (configuration not stated)	.	.	.	.	.	.
COc1cc(CSc2nnnn2-c2ccc(C)cc2)cc(OC)c1OC	102.1	.	.	.	.	.
Nc1c(C(=O)NCc2ccc3c(c2)OCO3)c2nc3ccccc3nc2n1CCCN1CCOCC1	.	37.4	13.0	7.9	.	.
SMILES	S1P1 ag-PAM	5HT1a ag	HTR1E agonist	S1P3 agonist	HTR1E antagonist	5HT1a antag
Cc1ccc(-c2cc(-c3ccc(C)o3)nc(N)c2C#N)cc1	.	.	.	.	.	.
Cc1ccc(C2C3=C(CC(C)(C)CC3=O)N(CCN3CCOCC3)C3=C2C(=O)CC(C)(C)C3)cc1	.	.	.	.	.	.
COc1ccc(-c2cc(C(=O)Nc3ccccc3SC)no2)cc1OC	.	.	.	.	.	.
CCOc1nc(-c2ccccc2)ccc1-c1noc(-c2ccncc2)n1	.	.	.	.	.	.
COC(=O)CC(=O)Cc1nc(N)nc(Nc2ccc(C)c(C)c2)n1	.	.	52.4	.	.	/
CCOc1ccc(C2=Nn3c(nnc3-c3ccc(OC)cc3)SC2)cc1	.	.	.	.	39.1	.
Cn1c(=O)c2cn(Cc3ccc(Cl)cc3)cc2n(C)c1=O	/	.	.	.	.	.
COc1ccccc1N1CCN(CCNC(=O)Nc2cccc(C)c2C)CC1	.	40.5	.	.	.	.
Cc1ccc(C)c(-c2nnc(OCC(=O)Nc3cc(C)on3)c3ccccc23)c1	.	.	.	.	.	.
COc1ccccc1C(=O)N1CCN(Cc2ccc3c(c2)OCO3)CC1	.	.	8.8	.	.	/
CCOC(=O)C1=C(N)OC2=C(C(=O)CCC2)C1c1ccccc1OCC (configuration not stated)	.	.	.	19.0	.	.
CCCC(=O)N1CCN(c2ccc(NC(=O)c3cc4ccccc4o3)cc2Cl)CC1	65.5	.	.	.	44.4	.
Nc1nc2ccccc2nc1N	.	.	.	.	.	.
COc1cc(C2Nc3cccc4cccc(c34)N2)cc(OC)c1OC(C)=O	.	.	.	.	.	/
COc1nc(NCCc2ccc(OC)c(OC)c2)nc(OC)n1	.	.	.	.	.	.
CCOc1ccccc1N1CCN(Cc2cccc(OC)c2O)CC1	/	.	.	.	.	.
CCCCC(CC)CNC(=O)c1cccs1 (configuration not stated)	/	.	.	.	.	.
O=C(CCSc1nnc2scc(-c3ccccc3)n12)NCc1ccc2c(c1)OCO2	.	.	.	.	.	.
CCOC(=O)c1oc2ccccc2c1CSc1nnnn1-c1ccc(C)cc1	.	.	.	.	.	.
c1ccc(-c2nnc3n2N=C(c2ccc4c(c2)OCO4)CS3)nc1	.	.	.	.	.	/
COCCCn1c(Cc2ccccc2)nnc1SCC(=O)N1CCCCC1	.	.	.	.	.	.
COc1ccccc1CNc1nc2nc(C)cc(=O)n2[nH]1	.	.	.	.	.	.
Cc1cc(C(=O)CSc2nnc(-c3ccco3)o2)c(C)n1CC1COc2ccccc2O1 (configuration not stated)	.	30.4	.	.	.	.
O=c1c2cc(N3CCOCC3)ccc2[nH]c(=S)n1CCCN1CCCC1	/	.	9.6	/	.	.
COc1ccccc1N1CCN(CCOc2c(OC)cccc2OC)CC1	.	.	30.3	.	.	/

From PubChem BioAssay
